# Test results as given in ChEMBL document CHEMBL1126829, “Synthesis and relative potencies of new constrained CRF antagonists” (1993).
# Where a SMILES comes first, the peptide text is derived from it. [ ]: non-standard residue; d: D form. NMeL = CN[C@@H](CC(C)C)C(=O)O; NMeA = CN[C@@H](C)C(=O)O
# Key:
# [1] = organism: Rattus norvegicus; test: Percent intrinsic activity was determined in rat pituitary cells; format: functional, Pituitary gland cell
# [2] = organism: Rattus norvegicus; test: Compound was tested in vitro to antagonize CRF-induced release of ACTH by rat pituitary cells in culture; format: functional, Pituitary gland cell
# How it was run: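 Collagenase-dispersed rat anterior pituitary cells were grown in monolayer culture for 3–5 days. Cells were then incubated for 3 h with peptide at several doses against 1 nM CRF stimulation (n = 3). ACTH secreted into the medium was measured by double-antibody RIA. Relative potencies were derived from the dose-response curves.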
Compound,IA [1] [%],Potency [2]
H-DLTFHLLREMLEMAKAEQEAEQAALNRLLLEEA-NH2,14,0.12
CCCC[C@H](NC(=O)[C@H](CCC(=O)O)NC(=O)[C@H](CC(C)C)NC(=O)[C@@H](NC(=O)[C@H](CCC(=O)O)NC(=O)[C@H](CCCN=C(N)N)NC(=O)[C@](C)(CC(C)C)NC(=O)[C@H](CC(C)C)NC(=O)[C@H](Cc1c[nH]cn1)NC(=O)[C@H](N)Cc1ccccc1)C(C)C)C(=O)N[C@@H](C)C(=O)N[C@@H](CCCN=C(N)N)C(=O)NC(C)(C)C(=O)N[C@@H](CCC(=O)O)C(=O)N[C@@H](CCC(N)=O)C(=O)N[C@@H](CC(C)C)C(=O)NC(C)(C)C(=O)N[C@@H](CCC(N)=O)C(=O)N[C@@H](CCC(N)=O)C(=O)NC(C)(C)C(=O)N[C@@H](Cc1c[nH]cn1)C(=O)N[C@@H](CO)C(=O)N[C@@H](CC(N)=O)C(=O)N[C@@H](CCCN=C(N)N)C(=O)N[C@@H](CCCCN)C(=O)N[C@@H](CC(C)C)C(=O)N[C@@H](CCCC)C(=O)N[C@@H](CCC(=O)O)C(=O)N[C@H](C(=O)N[C@H](C(N)=O)[C@@H](C)CC)[C@@H](C)CC,8,
CSCC[C@H](NC(=O)[C@H](CCC(=O)O)NC(=O)[C@H](CCCN=C(N)N)NC(=O)[C@H](CC(C)C)N(C)C(=O)[C@H](CC(C)C)NC(=O)[C@H](Cc1c[nH]cn1)NC(=O)[C@H](Cc1ccccc1)NC(=O)[C@@H](NC(=O)[C@H](CC(C)C)N(C)C(=O)[C@@H](N)CC(=O)O)[C@@H](C)O)C(=O)N[C@@H](CC(C)C)C(=O)N[C@@H](CCC(=O)O)C(=O)N[C@@H](CCSC)C(=O)N(C)[C@@H](C)C(=O)N[C@@H](CCCCN)C(=O)N[C@@H](C)C(=O)N[C@@H](CCC(=O)O)C(=O)N[C@@H](CCC(N)=O)C(=O)N(C)[C@@H](CC(C)C)C(=O)N[C@@H](C)C(=O)N[C@@H](CCC(=O)O)C(=O)N[C@@H](CCC(N)=O)C(=O)N[C@@H](C)C(=O)N(C)[C@@H](C)C(=O)N[C@@H](CC(C)C)C(=O)N[C@@H](CC(N)=O)C(=O)N[C@@H](CCCN=C(N)N)C(=O)N[C@@H](CC(C)C)C(=O)N(C)[C@@H](CC(C)C)C(=O)N[C@@H](CC(C)C)C(=O)N[C@@H](CCC(=O)O)C(=O)N[C@@H](CCC(=O)O)C(=O)N(C)[C@@H](C)C(N)=O (H-D[NMeL]TFHL[NMeL]REMLEM[NMeA]KAEQ[NMeL]AEQA[NMeA]LNRL[NMeL]LEE[NMeA]-NH2),0,0
CCCC[C@H](NC(=O)[C@H](CCC(=O)O)NC(=O)[C@H](CC(C)C)NC(=O)[C@@H](NC(=O)[C@H](CCC(=O)O)NC(=O)[C@H](CCCN=C(N)N)NC(=O)[C@H](CC(C)C)NC(=O)[C@](C)(CC(C)C)NC(=O)[C@H](Cc1c[nH]cn1)NC(=O)[C@H](N)Cc1ccccc1)C(C)C)C(=O)N[C@@H](C)C(=O)N[C@@H](CCCN=C(N)N)C(=O)NC(C)(C)C(=O)N[C@@H](CCC(=O)O)C(=O)N[C@@H](CCC(N)=O)C(=O)N[C@@H](CC(C)C)C(=O)NC(C)(C)C(=O)N[C@@H](CCC(N)=O)C(=O)N[C@@H](CCC(N)=O)C(=O)NC(C)(C)C(=O)N[C@@H](Cc1c[nH]cn1)C(=O)N[C@@H](CO)C(=O)N[C@@H](CC(N)=O)C(=O)N[C@@H](CCCN=C(N)N)C(=O)N[C@@H](CCCCN)C(=O)N[C@@H](CC(C)C)C(=O)N[C@@H](CCCC)C(=O)N[C@@H](CCC(=O)O)C(=O)N[C@H](C(=O)N[C@H](C(N)=O)[C@@H](C)CC)[C@@H](C)CC,23,
